According to ChEMBL document CHEMBL1177741, “Cardiac glycosides from Antiaris toxicaria with potent cardiotonic activity” (J Nat Prod, 2010):

Legend:
[1] = Cardiotonic activity in guinea pig left atrial muscles assessed as minimum positive inotropic effective concentration causing myocardial contraction; format: functional, Cavia porcellus, Muscle tissue
Procedure, shortened: (§1)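 Guinea pig left atrial or right ventricular strips were perfused with Tyrode's solution, held at 1 g tension and paced at 2 Hz (2 ms, twice threshold). After about 60 min stabilisation, drug was added cumulatively. PIECmin was recorded as the lowest concentration that increased myocardial contraction.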

[2] = Cardiotonic activity in guinea pig right ventricular muscles assessed as minimum positive inotropic effective concentration causing myocardial contraction; format: functional, Cavia porcellus, Muscle tissue; procedure, shortened: as §1
[3] = Safety index, ratio of arrhythmogenic concentration to minimum positive inotropic effective concentration causing myocardial contraction in guinea pig left atrial muscles; format: toxicity, tissue-based, Cavia porcellus, Muscle tissue; details: for selectivity ratio: isolated left atrial muscles
Procedure, shortened: (§2)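 Paced guinea pig left atrial or right ventricular strips (1 g tension, 2 Hz) received cumulative drug addition. The lowest concentration raising contraction (PIECmin) and the concentration inducing arrhythmia were both recorded. Safety index was calculated as the ratio of the arrhythmogenic concentration to PIECmin.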

[4] = Safety index, ratio of arrhythmogenic concentration to minimum positive inotropic effective concentration causing myocardial contraction in guinea pig right ventricular muscles; format: toxicity, tissue-based, Cavia porcellus, Muscle tissue; details: for selectivity ratio: isolated right ventricular muscles; procedure, shortened: as §2
[5] = Cardiotonic activity in guinea pig left atrial muscles assessed as maximum positive inotropic effective concentration causing myocardial contraction relative to basal level; format: functional, Cavia porcellus, Muscle tissue
Procedure, shortened: (§3)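 Isolated left atrial or right ventricular strips from adult guinea pigs (300–500 g; pentobarbital 25 mg/kg i.p.; heart retrogradely perfused with Tyrode's, pH not stated). Tissue held at 1 g tension, paced at 2 Hz (2 ms pulses, twice threshold), stabilised about 60 min, then given cumulative drug additions. Maximal inotropic effect taken at the concentration just before arrhythmia onset.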

[6] = Cardiotonic activity in guinea pig right ventricular muscles assessed as maximum positive inotropic effective concentration causing myocardial contraction relative to basal level; format: functional, Cavia porcellus, Muscle tissue; procedure, shortened: as §3

## C[C@]12CC[C@H]3[C@@H](CC[C@]4(O)C[C@@H](O)CC[C@]34C=O)[C@@]1(O)CC[C@@H]2C1=CC(=O)OC1 [STROPHANTHIDIN]
[1]
  Activity: 1 µM
[2]
  Activity: 4.8 µM
[3]
  selectivity ratio: 9
[4]
  selectivity ratio: 8.7
[5]
  Activity: 165%
[6]
  Activity: 240%

## C[C@@H]1O[C@H](O[C@H]2CC[C@]3(C=O)[C@H]4C[C@@H](O)[C@]5(C)[C@@H](C6=CC(=O)OC6)CC[C@]5(O)[C@@H]4CC[C@]3(O)C2)[C@H](O)[C@H](O)[C@H]1O
[1]
  Activity: 1 µM
[2]
  Activity: 2 µM
[3]
  selectivity ratio: 10
[4]
  selectivity ratio: 15
[5]
  Activity: 243%
[6]
  Activity: 250%

## C[C@H]1O[C@@H](O[C@H]2CC[C@]3(C=O)[C@H]4CC[C@]5(C)[C@@H](C6=CC(=O)OC6)CC[C@]5(O)[C@@H]4CC[C@]3(O)C2)[C@H](O)[C@H](O)[C@H]1O [DESGLUCOCHEIROTOXIN]
[1]
  Activity: 0.05 µM
[2]
  Activity: 0.5 µM
[3]
  selectivity ratio: 50
[4]
  selectivity ratio: 10
[5]
  Activity: 300%
[6]
  Activity: 300%

## C[C@@H]1O[C@@H](O[C@H]2CC[C@]3(C=O)[C@H]4CC[C@]5(C)[C@@H](C6=CC(=O)OC6)CC[C@]5(O)[C@@H]4CC[C@]3(O)C2)[C@H](O)[C@H](O)[C@H]1O [CONVALLATOXIN]
[1]
  Activity: 0.1 µM
[2]
  Activity: 0.125 µM
[3]
  selectivity ratio: 10
[4]
  selectivity ratio: 8
[5]
  Activity: 467%
[6]
  Activity: 300%

## C[C@@H]1O[C@@H](O[C@H]2CC[C@]3(C=O)[C@H]4CC[C@]5(C)[C@@H](C6=CC(=O)OC6)CC[C@]5(O)[C@@H]4CC[C@]3(O)C2)[C@H](O)[C@H](O)[C@H]1O[C@@H]1O[C@H](CO)[C@@H](O)[C@H](O)[C@H]1O [CONVALLOSIDE]
[1]
  Activity: 0.25 µM
[2]
  Activity: 1 µM
[3]
  selectivity ratio: 20
[4]
  selectivity ratio: 9
[5]
  Activity: 443%
[6]
  Activity: 292%

## C[C@]12[C@H](O)C[C@H]3[C@@H](CC[C@]4(O)CCCC[C@]34C=O)[C@@]1(O)CC[C@@H]2C1=CC(=O)OC1 [ANTIARIGENIN]
[1]
  Activity: 0.05 µM
[3]
  selectivity ratio: 20
[5]
  Activity: 121%

## CO[C@H]1[C@@H](O[C@H]2CC[C@]3(C=O)[C@H]4CC[C@]5(C)[C@@H](C6=CC(=O)OC6)CC[C@]5(O)[C@@H]4CC[C@]3(O)C2)O[C@H](C)[C@@H](O)[C@H]1O (stereo in doubt; 18) [STROPHATHOJAVOSIDE]
[1]
  Activity: 0.25 µM
[2]
  Activity: 1 µM
[3]
  Ratio: 10
[4]
  selectivity ratio: 5
[5]
  Activity: 567%
[6]
  Activity: 200%

## C[C@H]1O[C@H](O[C@H]2CC[C@]3(C=O)[C@H]4CC[C@]5(C)[C@@H](C6=CC(=O)OC6)CC[C@]5(O)[C@@H]4CC[C@]3(O)C2)[C@H](O)[C@H](O[C@@H]2O[C@H](CO)[C@@H](O)[C@H](O)[C@H]2O)[C@@H]1O [GLUCOSTROPHALLOSIDE]
[1]
  Activity: 0.25 µM
[2]
  Activity: 1 µM
[3]
  selectivity ratio: 10
[4]
  selectivity ratio: 10
[5]
  Activity: 489%
[6]
  Activity: 350%

## C[C@H]1O[C@H](O[C@H]2CC[C@]3(C=O)[C@H]4C[C@@H](O)[C@]5(C)[C@@H](C6=CC(=O)OC6)CC[C@]5(O)[C@@H]4CC[C@]3(O)C2)[C@H](O)[C@H](O)[C@H]1O
[1]
  Activity: 0.5 µM
[2]
  Activity: 2 µM
[3]
  selectivity ratio: 10
[4]
  selectivity ratio: 15
[5]
  Activity: 220%
[6]
  Activity: 200%

## C[C@@H]1O[C@H](O[C@H]2CC[C@@]3(C(=O)O[C@@H]4O[C@H](CO)[C@@H](O)[C@H](O)[C@H]4O)[C@H](CC[C@@H]4[C@@H]3CC[C@]3(C)[C@@H](C5=CC(=O)OC5)CC[C@]43O)C2)[C@H](O)[C@H](O)[C@H]1O [ANTIAROSIDE F]
[1]
  Activity: 1.42 µM
[2]
  Activity: 3.17 µM
[3]
  selectivity ratio: 6
[4]
  selectivity ratio: 5.8
[5]
  Activity: 140%
[6]
  Activity: 618%

## C[C@@H]1O[C@@H](O[C@H]2CC[C@@]3(CO)[C@H](CC[C@@H]4[C@@H]3CC[C@]3(C)[C@@H](C5=CC(=O)OC5)CC[C@]43O)C2)[C@H](O)[C@H](O)[C@H]1O[C@@H]1O[C@H](CO)[C@@H](O)[C@H](O)[C@H]1O [ANTIAROSIDE B]
[1]
  Activity: 0.38 µM
[2]
  Activity: 0.075 µM
[3]
  selectivity ratio: 5
[4]
  selectivity ratio: 100
[5]
  Activity: 373%
[6]
  Activity: 382%

## C[C@H]1O[C@H](O[C@H]2CC[C@]3(C=O)[C@H]4C[C@@H](O)[C@]5(C)[C@@H](C6=CC(=O)OC6)CC[C@]5(O)[C@@H]4CC[C@]3(O)C2)[C@H](O)[C@H](O)[C@@H]1O [ANTIALLOSIDE]
[1]
  Activity: 0.25 µM
[3]
  selectivity ratio: 80
[5]
  Activity: 350%

## C[C@@H]1O[C@H](O[C@H]2CC[C@@H]3[C@H]4CC[C@]5(C)[C@@H](C6=CC(=O)OC6)CC[C@]5(O)[C@@H]4CC[C@]3(O)C2)[C@H](O)[C@H](O)[C@H]1O [ANTIAROSIDE I]
[1]
  Activity: 0.83 µM
[2]
  Activity: 0.67 µM
[3]
  selectivity ratio: 6.7
[4]
  selectivity ratio: 10.7
[5]
  Activity: 562%
[6]
  Activity: 1246%

## CO[C@H]1[C@@H](O[C@H]2CC[C@]3(C=O)[C@H]4CC[C@]5(C)[C@@H](C6=CC(=O)OC6)CC[C@]5(O)[C@@H]4CC[C@]3(O)C2)O[C@H](C)[C@@H](O)[C@H]1O (stereo in doubt; 20) [STROPHATHOJAVOSIDE]
[1]
  Activity: 0.5 µM
[2]
  Activity: 0.5 µM
[3]
  Ratio: 2.5
[4]
  Ratio: 4
[5]
  Activity: 225%
[6]
  Activity: 350%

## C[C@]12CC[C@H](O)C[C@@]1(O)CC[C@@H]1[C@@H]2CC[C@]2(C)[C@@H]([C@]3(O)COC(=O)C3)CC[C@]12O [ANTIAROTOXININ A]
[1]
  Activity: 0.1 µM
[3]
  selectivity ratio: 1000
[5]
  Activity: 367%

## C[C@@H]1O[C@H](O[C@H]2CC[C@]3(C(=O)O)[C@H]4C[C@@H](O)[C@]5(C)[C@@H](C6=CC(=O)OC6)CC[C@]5(O)[C@@H]4CC[C@]3(O)C2)[C@H](O)[C@H](O)[C@H]1O [ANTIAROSIDE G]
[1]
  Activity: 3.75 µM
[2]
  Activity: 3.67 µM
[3]
  selectivity ratio: 13
[4]
  selectivity ratio: 20.7
[5]
  Activity: 419%
[6]
  Activity: 221%

## C[C@@H]1O[C@H](O[C@@H]2CC[C@]3(C=O)[C@H]4CC[C@]5(C)[C@@H](C6=CC(=O)OC6)CC[C@]5(O)[C@@H]4CC[C@]3(O)C2)[C@H](O)[C@H](O)[C@H]1O [ANTIAROSIDE C]
[1]
  Activity: 2.75 µM
[2]
  Activity: 4 µM
[3]
  selectivity ratio: 15
[4]
  selectivity ratio: 9.7
[5]
  Activity: 208%
[6]
  Activity: 229%

## C[C@H]1O[C@@H](O[C@H]2CC[C@]3(C)[C@H]4CC[C@]5(C)[C@@H](C6=CC(=O)OC6)CC[C@]5(O)[C@@H]4CC[C@]3(O)C2)[C@H](O)[C@H](O)[C@H]1O [ANTIAROSIDE A]
[1]
  Activity: 0.1 µM
[2]
  Activity: 0.083 µM
[3]
  selectivity ratio: 4.3
[4]
  selectivity ratio: 2
[5]
  Activity: 158%
[6]
  Activity: 150%

## C[C@@H]1O[C@@H](O[C@H]2C[C@@H](O)[C@]3(CO)[C@H]4[C@H](O)C[C@]5(C)[C@@H](C6=CC(=O)OC6)CC[C@]5(O)[C@@H]4CC[C@]3(O)C2)[C@H](O)[C@H](O)[C@H]1O [OUABAIN]
[1]
  Activity: 0.05 µM
[2]
  Activity: 0.05 µM
[3]
  selectivity ratio: 20
[4]
  selectivity ratio: 20
[5]
  Activity: 775%
[6]
  Activity: 249%

## C[C@@H]1O[C@H](O[C@H]2CC[C@@]3(C(=O)O)[C@H](CC[C@@H]4[C@@H]3CC[C@]3(C)[C@@H](C5=CC(=O)OC5)CC[C@]43O)C2)[C@H](O)[C@H](O)[C@H]1O [ANTIAROSIDE E]
[1]
  Activity: 0.42 µM
[2]
  Activity: 1.33 µM
[3]
  selectivity ratio: 10
[4]
  selectivity ratio: 7.7
[5]
  Activity: 264%
[6]
  Activity: 230%

## C[C@@H]1O[C@H](O[C@H]2CC[C@]3(CO)[C@H]4CC[C@]5(C)[C@@H](C6=CC(=O)OC6)CC[C@]5(O)[C@@H]4CC[C@]3(O)C2)[C@H](O)[C@H](O)[C@H]1O [CONVALLATOXOL]
[1]
  Activity: 0.1 µM
[2]
  Activity: 0.25 µM
[3]
  selectivity ratio: 5
[4]
  selectivity ratio: 20
[5]
  Activity: 138%
[6]
  Activity: 625%

## C[C@H]1O[C@H](O[C@H]2CC[C@]3(C(=O)O)[C@H]4C[C@@H](O)[C@]5(C)[C@@H](C6=CC(=O)OC6)CC[C@]5(O)[C@@H]4CC[C@]3(O)C2)[C@H](O)[C@H](O)[C@H]1O [ANTIAROSIDE H]
[1]
  Activity: 7.5 µM
[2]
  Activity: 8.33 µM
[3]
  selectivity ratio: 7.5
[4]
  selectivity ratio: 9.7
[5]
  Activity: 144%
[6]
  Activity: 260%

## CO[C@H]1[C@@H](O[C@H]2CC[C@]3(C=O)[C@H]4C[C@@H](O)[C@]5(C)[C@@H](C6=CC(=O)OC6)CC[C@]5(O)[C@@H]4CC[C@]3(O)C2)O[C@H](C)[C@@H](O)[C@@H]1O [TOXICARIOSIDE B]
[1]
  Activity: 0.1 µM
[3]
  selectivity ratio: 10
[5]
  Activity: 163%
